Converted amounts (≈) assume the structure as drawn.
Legend:
[1] = target: 3',5'-cyclic-AMP phosphodiesterase 4A (Homo sapiens, UniProt P27815); experiment: Inhibition of recombinant human PDE4A overexpressed in HEK293 cells assessed as reduction in cAMP hydrolysis by HTRF based immunoassay; assay type: cell-based; conditions: read-out: IC50
How it was run: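 Human PDE4A from lysate of HEK293 cells overexpressing the enzyme hydrolyses cAMP; remaining cAMP measured by HTRF competitive immunoassay (d2-labelled cAMP vs cryptate anti-cAMP antibody), signal inversely proportional to cAMP; IC50 determined.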

[2] = target: T1, CYP1A2 (Homo sapiens, UniProt P05177); experiment: Inhibition of CYP1A2 in human liver microsomes at 10 uM using probe substrate and in presence of co-factor measured after 20 mins by LC-MS/MS analysis relative to control; assay type: ADME
T1 sequence (P05177 whole entry): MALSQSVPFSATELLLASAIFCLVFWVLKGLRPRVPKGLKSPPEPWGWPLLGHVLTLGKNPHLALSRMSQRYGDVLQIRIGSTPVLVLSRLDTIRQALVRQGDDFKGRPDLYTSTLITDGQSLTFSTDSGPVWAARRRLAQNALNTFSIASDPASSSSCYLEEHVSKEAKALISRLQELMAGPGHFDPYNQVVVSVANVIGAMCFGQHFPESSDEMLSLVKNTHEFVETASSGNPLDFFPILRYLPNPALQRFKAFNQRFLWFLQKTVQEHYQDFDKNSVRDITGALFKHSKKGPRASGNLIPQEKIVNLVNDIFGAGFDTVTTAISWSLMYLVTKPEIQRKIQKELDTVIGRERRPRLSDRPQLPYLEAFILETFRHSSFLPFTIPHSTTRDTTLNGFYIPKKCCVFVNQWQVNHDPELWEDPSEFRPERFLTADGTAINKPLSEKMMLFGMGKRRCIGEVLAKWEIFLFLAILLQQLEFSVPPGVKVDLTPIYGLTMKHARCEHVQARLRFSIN

[3] = target: CYP2C19 (Homo sapiens, UniProt P33261); experiment: Inhibition of CYP2C19 in human liver microsomes at 10 uM using probe substrate and in presence of co-factor measured after 20 mins by LC-MS/MS analysis relative to control; assay type: ADME
Sequence of CYP2C19 (P33261 whole entry): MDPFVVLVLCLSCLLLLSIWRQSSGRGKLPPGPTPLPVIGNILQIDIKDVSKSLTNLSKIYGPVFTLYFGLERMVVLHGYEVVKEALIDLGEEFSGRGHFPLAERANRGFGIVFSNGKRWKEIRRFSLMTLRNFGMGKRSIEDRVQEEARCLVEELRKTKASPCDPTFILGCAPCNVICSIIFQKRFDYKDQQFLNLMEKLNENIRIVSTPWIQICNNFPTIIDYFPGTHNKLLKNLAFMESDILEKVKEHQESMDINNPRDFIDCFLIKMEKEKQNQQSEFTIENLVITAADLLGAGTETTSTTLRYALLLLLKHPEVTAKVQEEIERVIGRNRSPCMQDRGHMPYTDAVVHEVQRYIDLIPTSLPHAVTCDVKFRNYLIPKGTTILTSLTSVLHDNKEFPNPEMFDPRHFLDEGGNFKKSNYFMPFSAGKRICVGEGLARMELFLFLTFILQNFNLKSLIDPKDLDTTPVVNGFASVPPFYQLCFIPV

[4] = target: CYP2C9 (Homo sapiens, UniProt P11712); experiment: Inhibition of CYP2C9 in human liver microsomes at 10 uM using probe substrate and in presence of co-factor measured after 20 mins by LC-MS/MS analysis relative to control; assay type: ADME
Sequence of CYP2C9 (P11712 whole entry): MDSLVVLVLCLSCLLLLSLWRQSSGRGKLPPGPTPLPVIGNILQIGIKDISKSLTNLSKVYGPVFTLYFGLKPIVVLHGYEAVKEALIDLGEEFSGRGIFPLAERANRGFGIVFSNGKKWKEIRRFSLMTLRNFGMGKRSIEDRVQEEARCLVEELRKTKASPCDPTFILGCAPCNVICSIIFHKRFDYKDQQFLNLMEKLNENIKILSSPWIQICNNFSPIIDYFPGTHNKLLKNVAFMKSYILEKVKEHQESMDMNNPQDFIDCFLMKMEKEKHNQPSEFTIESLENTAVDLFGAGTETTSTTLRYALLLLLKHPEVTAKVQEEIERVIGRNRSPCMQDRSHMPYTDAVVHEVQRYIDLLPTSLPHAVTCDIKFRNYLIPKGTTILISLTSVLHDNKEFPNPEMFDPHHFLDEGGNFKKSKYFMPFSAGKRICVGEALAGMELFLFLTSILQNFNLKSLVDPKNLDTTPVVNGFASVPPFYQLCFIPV

[5] = target: CYP2D6 (Homo sapiens, UniProt P10635); experiment: Inhibition of CYP2D6 in human liver microsomes at 10 uM using probe substrate and in presence of co-factor measured after 20 mins by LC-MS/MS analysis relative to control; assay type: ADME
Sequence of CYP2D6 (P10635 whole entry): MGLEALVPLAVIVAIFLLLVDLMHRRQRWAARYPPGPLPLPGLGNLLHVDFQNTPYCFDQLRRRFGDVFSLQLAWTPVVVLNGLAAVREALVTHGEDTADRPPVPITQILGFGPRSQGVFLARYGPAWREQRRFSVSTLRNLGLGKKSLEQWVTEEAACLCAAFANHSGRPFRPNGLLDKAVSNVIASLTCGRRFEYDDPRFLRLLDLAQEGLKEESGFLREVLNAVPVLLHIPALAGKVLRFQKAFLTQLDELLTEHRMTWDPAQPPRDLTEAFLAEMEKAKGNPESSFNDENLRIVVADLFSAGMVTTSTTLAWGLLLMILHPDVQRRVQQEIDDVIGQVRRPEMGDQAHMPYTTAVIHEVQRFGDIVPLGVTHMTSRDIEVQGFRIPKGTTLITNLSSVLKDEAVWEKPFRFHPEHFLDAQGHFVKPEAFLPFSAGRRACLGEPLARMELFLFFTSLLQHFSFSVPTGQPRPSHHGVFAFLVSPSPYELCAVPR

[6] = target: T2, CYP3A4 (Homo sapiens, UniProt P08684); experiment: Inhibition of CYP3A4 in human liver microsomes at 10 uM using midazolam as probe substrate and in presence of co-factor measured after 20 mins by LC-MS/MS analysis relative to control; assay type: ADME
T2 sequence (P08684 whole entry): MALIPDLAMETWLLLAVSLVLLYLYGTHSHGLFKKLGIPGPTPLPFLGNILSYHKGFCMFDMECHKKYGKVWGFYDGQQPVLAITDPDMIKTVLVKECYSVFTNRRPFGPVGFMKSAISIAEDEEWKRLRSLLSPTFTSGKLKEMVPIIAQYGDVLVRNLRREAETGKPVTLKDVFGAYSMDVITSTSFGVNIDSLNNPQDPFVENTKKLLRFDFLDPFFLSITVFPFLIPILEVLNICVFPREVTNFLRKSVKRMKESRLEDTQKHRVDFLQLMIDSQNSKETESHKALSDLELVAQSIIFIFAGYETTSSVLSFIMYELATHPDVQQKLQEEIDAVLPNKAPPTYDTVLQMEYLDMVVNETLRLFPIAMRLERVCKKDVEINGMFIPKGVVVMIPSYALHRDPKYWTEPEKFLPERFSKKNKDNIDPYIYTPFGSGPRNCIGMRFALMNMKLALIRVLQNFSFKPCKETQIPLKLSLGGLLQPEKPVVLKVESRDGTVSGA

[7] = target: T2, CYP3A4; experiment: Inhibition of CYP3A4 in human liver microsomes at 10 uM using testosterone as probe substrate and in presence of co-factor measured after 20 mins by LC-MS/MS analysis relative to control; assay type: ADME
[8] = Plasma protein binding in mouse at 5 uM measured after 4 hrs by LC-MS/MS analysis
[9] = Plasma protein binding in rat at 5 uM measured after 4 hrs by LC-MS/MS analysis
[10] = Plasma protein binding in human at 5 uM measured after 4 hrs by LC-MS/MS analysis
[11] = in vitro; conditions: mouse, liver microsomes
[12] = in vitro; conditions: human, liver microsomes
[13] = in vitro; conditions: mouse, cryopreserved hepatocytes
[14] = in vitro; conditions: human, cryopreserved hepatocytes
[15] = in vitro; conditions: rat, liver microsomes
[16] = target: T3, Cytochrome P450 3A4 (Homo sapiens, UniProt P08684); experiment: Inhibition of human CYP3A4 in human liver microsomes using testosterone as substrate and in presence of co-factor preincubated for 20 mins followed by substrate addition by LC-MS/MS analysis
T3 sequence (P08684 whole entry): as above

[17] = target: T3, Cytochrome P450 3A4; experiment: Inhibition of CYP3A4 in human liver microsomes using midazolam as substrate and in presence of co-factor preincubated for 20 mins followed by substrate addition by LC-MS/MS analysis
[18] = target: Cytochrome P450 2C19 (Homo sapiens, UniProt P33261); experiment: Inhibition of CYP2C19 in human liver microsomes using probe substrate and in presence of co-factor preincubated for 20 mins followed by substrate addition by LC-MS/MS analysis
Sequence of Cytochrome P450 2C19 (P33261 whole entry): as the sequence (P33261 whole entry) above

[19] = target: T4, Cytochrome P450 1A2 (Homo sapiens, UniProt P05177); experiment: Inhibition of CYP1A2 in human liver microsomes using probe substrate and in presence of co-factor preincubated for 20 mins followed by substrate addition by LC-MS/MS analysis
T4 sequence (P05177 whole entry): T1 sequence (P05177 whole entry)

[20] = Inhibition of embelin-induced migration of human neutrophils preincubated for 30 mins followed by embelin addition and measured after 1 hr by ATPlite luminescence assay; conditions: Neutrophil
[21] = Thermodynamic solubility of compound at pH 3; conditions: buffer
[22] = Thermodynamic solubility of compound at pH 7.4; conditions: buffer
[23] = Apparent permeability from apical to basolateral in human Caco2 cells at 10 uM measured after 60 mins by lucifer yellow dye based LC-MS/MS analysis; conditions: Caco-2
[24] = Plasma protein binding in dog at 5 uM measured after 4 hrs by LC-MS/MS analysis
[25] = Inhibition of embelin-induced migration of rat neutrophils preincubated for 30 mins followed by embelin addition and measured after 1 hr by celltiter-glo assay; conditions: Neutrophil
[26] = test system: Neutrophil; experiment: Inhibition of dog neutrophil cell migration; conditions: Canis lupus familiaris
[27] = target: Cytochrome P450 2C9 (Homo sapiens) (UniProt P11712)
Sequence of Cytochrome P450 2C9 (Homo sapiens) (P11712 whole entry, looked up): as the sequence (P11712 whole entry) above

[28] = target: Cytochrome P450 2D6 (Homo sapiens) (UniProt P10635)
Sequence of Cytochrome P450 2D6 (Homo sapiens) (P10635 whole entry, looked up): as the sequence (P10635 whole entry) above

[29] = physchem; conditions: aqueous solution with 2% DMSO, pH 7.4
[30] = physchem; conditions: aqueous solution with 2% DMSO, pH 3
[31] = in vitro; conditions: mouse, cryopreserved hepatocytes; remark: listed apart in the source
[32] = in vitro; conditions: rat, cryopreserved hepatocytes
[33] = in vitro; conditions: dog, cryopreserved hepatocytes
[34] = in vitro; conditions: human, cryopreserved hepatocytes; remark: listed apart in the source
[35] = in vitro; conditions: dog, liver microsomes
[36] = in vitro; conditions: rat, cryopreserved hepatocytes; remark: listed apart in the source
[37] = in vitro; conditions: dog, cryopreserved hepatocytes; remark: listed apart in the source
[38] = in vivo; conditions: male, Sprague-Dawley, rat, po, 5 mg/kg
[39] = in vitro; conditions: rhesus monkey, liver microsomes

Sequence of 3',5'-cyclic-AMP phosphodiesterase 4A (P27815 whole entry): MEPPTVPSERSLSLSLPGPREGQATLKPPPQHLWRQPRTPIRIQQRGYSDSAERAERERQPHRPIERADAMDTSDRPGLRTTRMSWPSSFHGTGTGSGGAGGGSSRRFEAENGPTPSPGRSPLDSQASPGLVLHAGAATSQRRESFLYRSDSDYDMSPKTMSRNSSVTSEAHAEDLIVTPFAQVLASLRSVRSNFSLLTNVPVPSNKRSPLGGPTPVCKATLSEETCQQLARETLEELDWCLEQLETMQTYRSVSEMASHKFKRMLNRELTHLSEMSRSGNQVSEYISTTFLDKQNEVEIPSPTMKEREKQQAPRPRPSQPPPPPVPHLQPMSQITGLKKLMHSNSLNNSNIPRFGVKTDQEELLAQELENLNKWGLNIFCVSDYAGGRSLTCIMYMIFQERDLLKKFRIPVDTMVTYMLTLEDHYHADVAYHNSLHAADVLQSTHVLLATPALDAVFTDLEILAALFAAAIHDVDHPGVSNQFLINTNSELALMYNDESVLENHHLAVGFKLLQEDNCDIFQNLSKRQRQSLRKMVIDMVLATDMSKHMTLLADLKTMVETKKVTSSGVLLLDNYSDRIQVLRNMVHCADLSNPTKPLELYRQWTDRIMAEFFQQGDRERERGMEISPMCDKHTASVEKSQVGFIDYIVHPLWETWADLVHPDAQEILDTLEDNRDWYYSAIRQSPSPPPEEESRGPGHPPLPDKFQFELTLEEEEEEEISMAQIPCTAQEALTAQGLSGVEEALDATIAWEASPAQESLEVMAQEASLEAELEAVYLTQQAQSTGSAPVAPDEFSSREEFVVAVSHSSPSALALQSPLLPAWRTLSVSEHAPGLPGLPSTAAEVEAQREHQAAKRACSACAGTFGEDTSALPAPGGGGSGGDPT

With `COc1cc2c(cc1OC)-c1cc(NCc3ccccc3)nc(=O)n1CC2` the IC50 [1] was 0.553 µM, the inhibition at 20 min, 10 µM [2] was < 33% and the inhibition at 20 min, 10 µM [3] was < 33%. The inhibition at 20 min, 10 µM [4] was < 33%, the inhibition at 20 min, 10 µM [5] was < 33% and the inhibition at 20 min, 10 µM [6] was < 33%. The inhibition at 20 min, 10 µM [7] was < 33%.
Work on `COc1ccc2c(c1)CCn1c-2cc(OCC2COc3ccccc3O2)nc1=O` (stereo not given) yielded a fraction unbound at 4 h, 5 µM [8] of 0.01, a fraction unbound at 4 h, 5 µM [9] of 0.004 and a fraction unbound at 4 h, 5 µM [10] of 0.002. It also gave a CLint scaled at 0.5 h, 1 µM [11] of 532 mL/min/kg, a CLint scaled at 0.5 h, 1 µM [12] of 76.7 mL/min/kg and a CLint scaled at 1 µM [13] of 375 mL/min/kg. For the same molecule, the CLint scaled at 1 µM [14] was 90 mL/min/kg and the CLint scaled at 0.5 h, 1 µM [15] was 615 mL/min/kg.
With `COc1ccc2c(c1)CCn1c-2cc(OCC2CCCCO2)nc1=O` (stereo not given) the CLint scaled at 0.5 h, 1 µM [11] was 463 mL/min/kg, the CLint scaled at 0.5 h, 1 µM [12] was 21.7 mL/min/kg and the CLint scaled at 1 µM [13] was 575 mL/min/kg. The CLint scaled at 1 µM [14] was 25 mL/min/kg.
`O=c1nc(OCC2COCCO2)cc2n1CCc1cc(CCc3ccccn3)ccc1-2` (stereo not given) gave a CLint scaled at 0.5 h, 1 µM [11] of 517 mL/min/kg and a CLint scaled at 0.5 h, 1 µM [12] of 25 mL/min/kg.
Molecule `COc1ccc2c(c1)CCn1c-2cc(OCC2CCCO2)nc1=O` (stereo not given) has a CLint scaled at 0.5 h, 1 µM [11] of 2150 mL/min/kg, a CLint scaled at 0.5 h, 1 µM [12] of 33.3 mL/min/kg and a CLint scaled at 1 µM [13] of 647 mL/min/kg. The CLint scaled at 1 µM [14] was 23.3 mL/min/kg.
`CN(CC#Cc1ccc2c(c1)CCn1c-2cc(OCC2COCCO2)nc1=O)Cc1ccccc1` (stereo not given) gave a CLint scaled at 0.5 h, 1 µM [11] of 433 mL/min/kg and a CLint scaled at 0.5 h, 1 µM [12] of 88.3 mL/min/kg.
For `O=c1nc(OC[C@H]2COCCO2)cc2n1CCc1cc(C#CC3CC3)ccc1-2`, the IC50 [16] was > 50 µM, the IC50 [17] was > 50 µM and the IC50 [18] was 18.2 µM. The IC50 [19] was > 100 µM, the IC50 [20] was 0.051 µM and the solubility thermodynamic [21] was 17.6 µg/mL (≈ 46.5 µM). The solubility thermodynamic [22] was 9.49 µg/mL (≈ 25.1 µM), the Papp A→B at 1 h, 10 µM [23] was 31.2 ×10⁻⁶ cm/s and the fraction unbound at 4 h, 5 µM [8] was 0.017. It also gave a fraction unbound at 4 h, 5 µM [9] of 0.037, a fraction unbound at 4 h, 5 µM [10] of 0.059 and a fraction unbound at 4 h, 5 µM [24] of 0.033. For the same molecule, the IC50 [25] was 0.153 µM, the IC50 [26] was 0.111 µM and the IC50 [27] was 1.85 µM. It also gave an IC50 [28] of 31.6 µM, a solubility [29] of 113 µg/mL (≈ 299 µM) and a solubility [30] of 113 µg/mL (≈ 299 µM). The CLint scaled at 0.5 h, 1 µM [11] was 98.3 mL/min/kg, the CLint scaled at 0.5 h, 1 µM [12] was 16 mL/min/kg and the CLint scaled at 1 µM [13] was < 72.8 mL/min/kg. For the same molecule, the CLint scaled at 1 µM [14] was < 21.3 mL/min/kg, the half-life at 1 µM [31] was > 3.33 h and the half-life at 1 µM [32] was > 3.13 h. The half-life at 1 µM [33] was > 2.52 h, the half-life at 1 µM [34] was > 3.33 h and the CLint scaled at 0.5 h, 1 µM [15] was 82.8 mL/min/kg. For the same molecule, the CLint scaled at 0.5 h, 1 µM [35] was 52.7 mL/min/kg, the CLint scaled at 1 µM [36] was < 35.3 mL/min/kg and the CLint scaled at 1 µM [37] was < 32 mL/min/kg.
Work on `CC(C)CC(O)C#Cc1ccc2c(c1)CCn1c-2cc(OCC2COCCO2)nc1=O` (stereo not given) yielded a CLint scaled at 0.5 h, 1 µM [11] of 437 mL/min/kg and a CLint scaled at 0.5 h, 1 µM [15] of 255 mL/min/kg.
In the case of `COc1ccc2c(c1)CCn1c-2cc(OCC2COCCO2)nc1=O` (stereo not given), the fraction unbound at 4 h, 5 µM [8] is reported as 0.389, the fraction unbound at 4 h, 5 µM [9] is reported as 0.285 and the fraction unbound at 4 h, 5 µM [10] is reported as 0.223. The CLint scaled at 0.5 h, 1 µM [11] was 173 mL/min/kg, the CLint scaled at 0.5 h, 1 µM [12] was < 15 mL/min/kg and the CLint scaled at 1 µM [13] was 262 mL/min/kg. For the same molecule, the CLint scaled at 1 µM [14] was < 11.7 mL/min/kg and the CLint scaled at 0.5 h, 1 µM [15] was < 23.3 mL/min/kg.
For `N#Cc1ccccc1-c1ccc2c(c1)CCn1c-2cc(OCC2COCCO2)nc1=O` (stereo not given), the AUC(0-inf) at 24 h [38] was 2640 ng·h/mL, the CLint scaled at 0.5 h, 1 µM [39] was 193 mL/min/kg and the CLint scaled at 0.5 h, 1 µM [11] was 151 mL/min/kg. It also gave a CLint scaled at 0.5 h, 1 µM [12] of 86.7 mL/min/kg, a CLint scaled at 0.5 h, 1 µM [15] of 105 mL/min/kg and a CLint scaled at 0.5 h, 1 µM [35] of 167 mL/min/kg.
With `COc1cc2c(cc1OC)-c1cc(OCCCc3ccccc3)nc(=O)n1CC2` the solubility [29] was 3 µg/mL (≈ 7.64 µM).
Molecule `CCCCCCOc1cc2n(c(=O)n1)CCc1cc(OC)c(OC)cc1-2` has a solubility [29] of 3 µg/mL (≈ 8.37 µM).
